Values joined by “and” are separate entries in the source; they are usually repeats but may differ in a detail not shown here. Equal entries are not always repeated.
What was measured:
[1] = Plasma pharmacokinetics in patients with relapsed AML; assay type: in vivo, human
Outline: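 Relapsed AML patients got 50 mg test compound orally after an ~8 h fast, without the probe cocktail. Plasma was sampled over 48 h after a single dose and over 12 h after one week of once-daily dosing. Tmax, Cmax, AUC and oral clearance came from noncompartmental analysis.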

[2] = test system: CYP3A4, CYP2D6, and CYP2C9; test: Drug-drug interaction cocktail; assay type: in vivo, human; settings: AML patients, cocktail before and after multiple doses of 50 mg/day
Outline: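 The probe cocktail was midazolam 0.2 mg (CYP3A4), dextromethorphan 30 mg (CYP2D6) and tolbutamide 500 mg (CYP2C9), given after a two-hour fast. It was dosed ~7 days before the single test-compound dose and again after two or four weeks of daily 50 mg oral test compound. Probe plasma concentration–time profiles were compared before and after treatment.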

[3] = test system: MV4-11 cells containing the FLT3-ITD mutation; settings: animals; cited from earlier work
EPHA7 = EPHA7 (Homo sapiens, UniProt Q15375); test: Biochemical inhibition profile, EPHA7; settings: read-out: Biochemical Inhibition Profile IC50, EPHA7
Chain of EPHA7 (Q15375 28-998): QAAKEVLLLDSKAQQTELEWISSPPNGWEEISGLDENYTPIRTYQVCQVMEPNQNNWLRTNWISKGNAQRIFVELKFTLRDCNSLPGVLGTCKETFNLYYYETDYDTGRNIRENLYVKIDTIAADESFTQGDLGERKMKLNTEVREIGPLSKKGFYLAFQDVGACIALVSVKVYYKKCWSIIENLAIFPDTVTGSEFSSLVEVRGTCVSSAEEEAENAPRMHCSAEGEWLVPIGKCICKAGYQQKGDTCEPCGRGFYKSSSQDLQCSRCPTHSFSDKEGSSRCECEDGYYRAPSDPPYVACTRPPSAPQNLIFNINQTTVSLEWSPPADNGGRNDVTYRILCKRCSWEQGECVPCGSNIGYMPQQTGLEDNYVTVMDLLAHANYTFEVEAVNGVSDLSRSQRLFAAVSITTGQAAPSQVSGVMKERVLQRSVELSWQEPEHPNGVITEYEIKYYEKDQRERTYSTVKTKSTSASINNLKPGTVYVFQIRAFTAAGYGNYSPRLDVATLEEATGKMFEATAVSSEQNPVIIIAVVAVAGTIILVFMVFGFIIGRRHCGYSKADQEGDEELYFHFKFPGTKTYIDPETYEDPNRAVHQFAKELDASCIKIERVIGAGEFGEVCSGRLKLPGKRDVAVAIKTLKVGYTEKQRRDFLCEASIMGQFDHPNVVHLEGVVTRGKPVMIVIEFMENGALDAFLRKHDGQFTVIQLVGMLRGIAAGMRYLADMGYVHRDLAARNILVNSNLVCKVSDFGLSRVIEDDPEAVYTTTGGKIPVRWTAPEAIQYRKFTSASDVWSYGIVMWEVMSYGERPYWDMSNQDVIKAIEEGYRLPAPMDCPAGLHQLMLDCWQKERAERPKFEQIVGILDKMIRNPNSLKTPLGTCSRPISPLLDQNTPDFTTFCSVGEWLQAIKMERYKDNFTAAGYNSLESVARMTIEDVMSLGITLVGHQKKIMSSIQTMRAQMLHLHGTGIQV

VEGF-R1 = VEGF-R1 (Homo sapiens, UniProt P17948); test: Biochemical inhibition profile, VEGF-R1; settings: read-out: Biochemical Inhibition Profile IC50, VEGF-R1
Chain of VEGF-R1 (P17948 27-1338): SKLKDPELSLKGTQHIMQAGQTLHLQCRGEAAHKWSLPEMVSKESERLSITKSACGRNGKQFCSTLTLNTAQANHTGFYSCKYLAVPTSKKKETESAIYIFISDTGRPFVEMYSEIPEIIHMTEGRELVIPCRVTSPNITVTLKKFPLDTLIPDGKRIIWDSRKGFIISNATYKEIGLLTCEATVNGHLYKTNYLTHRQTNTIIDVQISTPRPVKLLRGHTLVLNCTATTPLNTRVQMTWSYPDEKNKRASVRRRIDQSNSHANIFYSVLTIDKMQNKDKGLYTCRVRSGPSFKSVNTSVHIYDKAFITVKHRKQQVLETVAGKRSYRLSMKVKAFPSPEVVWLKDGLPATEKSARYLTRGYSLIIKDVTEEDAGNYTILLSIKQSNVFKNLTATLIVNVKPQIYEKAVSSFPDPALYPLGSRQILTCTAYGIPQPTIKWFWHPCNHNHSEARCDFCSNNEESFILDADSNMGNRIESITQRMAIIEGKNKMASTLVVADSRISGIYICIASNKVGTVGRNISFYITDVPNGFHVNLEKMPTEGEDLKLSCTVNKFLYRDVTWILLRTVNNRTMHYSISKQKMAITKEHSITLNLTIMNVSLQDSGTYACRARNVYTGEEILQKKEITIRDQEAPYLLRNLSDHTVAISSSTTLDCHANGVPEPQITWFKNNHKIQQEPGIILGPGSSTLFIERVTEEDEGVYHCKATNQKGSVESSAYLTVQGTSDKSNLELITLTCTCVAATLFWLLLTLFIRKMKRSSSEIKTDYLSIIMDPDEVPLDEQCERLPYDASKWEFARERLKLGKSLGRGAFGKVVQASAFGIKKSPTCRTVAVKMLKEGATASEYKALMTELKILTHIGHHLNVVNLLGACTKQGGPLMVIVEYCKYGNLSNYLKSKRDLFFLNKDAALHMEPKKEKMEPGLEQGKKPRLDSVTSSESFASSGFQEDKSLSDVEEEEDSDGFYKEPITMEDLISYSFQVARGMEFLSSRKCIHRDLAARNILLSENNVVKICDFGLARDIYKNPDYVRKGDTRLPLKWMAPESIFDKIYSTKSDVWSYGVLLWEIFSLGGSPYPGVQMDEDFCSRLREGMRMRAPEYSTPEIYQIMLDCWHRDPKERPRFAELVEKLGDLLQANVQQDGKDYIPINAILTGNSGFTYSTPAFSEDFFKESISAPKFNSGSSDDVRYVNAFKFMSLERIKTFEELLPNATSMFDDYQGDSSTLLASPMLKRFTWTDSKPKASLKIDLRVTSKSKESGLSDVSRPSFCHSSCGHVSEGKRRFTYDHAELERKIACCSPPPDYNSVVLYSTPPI

Adverse events = assay type: in vivo, human
Outline: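 Five relapsed AML patients took test compound 50 mg/day as a once-daily oral capsule after an ~8 h fast, with breakfast at least 60 min later. A single-dose visit came first, then multidose treatment for four weeks (two weeks after amendment). Adverse events were graded by CTCAE v3.0. Dose-limiting toxicity definitions covered Grade ≥3 nonhematological events and Grade 3/4 QTc or blood-pressure changes.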

[4] = AML patients, single and multiple oral doses 50 mg
[5] = Visit 0, single oral dose 50 mg, Max of N 5
[6] = Visit 0, single oral dose 50 mg, Min of N 5
[7] = Visit 0, single oral dose 50 mg, individual subjects (AML patients)
[8] = Visit 1, multiple oral doses 50 mg once daily, Max of N 5
[9] = Visit 1, multiple oral doses 50 mg once daily, Min of N 5
[10] = Visit 2, after multiple oral doses 50 mg, Max of N 2
[11] = Visit 2, after multiple oral doses 50 mg, Min of N 2
[12] = Maximum CTC grade 1, n = 5 patients, regardless of causality
[13] = Maximum CTC grade 2, n = 5 patients, regardless of causality
[14] = Maximum CTC grade 3, n = 5 patients, regardless of causality
[15] = Maximum CTC grade 4, n = 5 patients, regardless of causality

Compound: Cc1cc(-c2ccn3c(-c4ccc(CC(=O)Nc5cccc(C(F)(F)F)c5)c(F)c4)cnc3c2)ccn1 [LY2457546]
- Elimination within 24 hours ([1]; AML patients, 50 mg/day orally): virtually no elimination
- Accumulation in plasma [1, 4]: Extensive accumulation
- Terminal elimination half-life [1, 4]: no terminal elimination half-life could be defined
- AUC0_24, Max [1, 5]: 41500 ng·h/mL
- AUClast, Max [1, 5]: 79200 ng·h/mL
- Clast, Max [1, 5]: 1354.06 ng/mL
- Cmax, Max [1, 5]: 2406.55 ng/mL
- Tlast, Max [1, 5]: 48 h
- Tmax, Max [1, 5]: 48 h
- AUC0_24, Min [1, 6]: 1850 ng·h/mL
- AUClast, Min [1, 6]: 1850 ng·h/mL
- Clast, Min [1, 6]: 78.459 ng/mL
- Cmax, Min [1, 6]: 105.113 ng/mL
- Tlast, Min [1, 6]: 24 h
- Tmax, Min [1, 6]: 2 h
- AUC0_24 [1, 7]: 2520 ng·h/mL and 8930 ng·h/mL and 41500 ng·h/mL and 1850 ng·h/mL and 3420 ng·h/mL
- AUClast [1, 7]: 6030 ng·h/mL and 16100 ng·h/mL and 79200 ng·h/mL and 1850 ng·h/mL and 3420 ng·h/mL
- Clast [1, 7]: 154.876 ng/mL and 302.003 ng/mL and 1354.06 ng/mL and 105.113 ng/mL and 78.459 ng/mL
- Cmax [1, 7]: 154.876 ng/mL and 604.581 ng/mL and 2406.55 ng/mL and 105.113 ng/mL and 394.238 ng/mL
- Tlast [1, 7]: 48 h and 24 h
- Tmax [1, 7]: 48 h and 2 h and 4 h and 24 h
- AUC0_24, Max ([1]; Visit 1, multiple oral doses 50 mg once daily, Max of N 3): 69100 ng·h/mL
- AUClast, Max [1, 8]: 69200 ng·h/mL
- Clast, Max [1, 8]: 2830.537 ng/mL
- Cmax, Max [1, 8]: 3812.913 ng/mL
- Tlast, Max [1, 8]: 48 h
- Tmax, Max [1, 8]: 8 h
- AUC0_24, Min ([1]; Visit 1, multiple oral doses 50 mg once daily, Min of N 3): 2320 ng·h/mL
- AUClast, Min [1, 9]: 3610 ng·h/mL
- Clast, Min [1, 9]: 28.097 ng/mL
- Cmax, Min [1, 9]: 123.44 ng/mL
- Tlast, Min [1, 9]: 8 h
- Tmax, Min [1, 9]: 0 h
- AUC0_24, Max [1, 10]: 41500 ng·h/mL
- AUClast, Max [1, 10]: 93400 ng·h/mL
- Clast, Max [1, 10]: 2190.006 ng/mL
- Cmax, Max [1, 10]: 2190.006 ng/mL
- Tlast, Max [1, 10]: 48 h
- Tmax, Max [1, 10]: 48 h
- AUC0_24, Min [1, 11]: 18500 ng·h/mL
- AUClast, Min [1, 11]: 38400 ng·h/mL
- Clast, Min [1, 11]: 708.777 ng/mL
- Cmax, Min [1, 11]: 1087.972 ng/mL
- Tlast, Min [1, 11]: 48 h
- Tmax, Min [1, 11]: 0 h
- Drug-drug interactions with midazolam, tolbutamide, and dextromethorphan [2]: No consistent drug–drug interactions
- Potency relative to sunitinib in controlling leukemia growth [3]: 10 fold
- IC50 (EPHA7): 0.221 µM
- IC50 (VEGF-R1): 0.0306 µM
- Chapped lips, number of patients (Adverse events; [12]): 1
- Constipation, number of patients (Adverse events; [12]): 1
- Cough, number of patients (Adverse events; [12]): 1
- Diarrhea, number of patients (Adverse events; [12]): 2
- Epistaxis, number of patients (Adverse events; [12]): 1
- Facial swelling, number of patients (Adverse events; [12]): 1
- Fatigue, number of patients (Adverse events; [12]): 1
- Headache, number of patients (Adverse events; [12]): 3
- Hemangioma of liver, number of patients (Adverse events; [12]): 1
- Hematoma, number of patients (Adverse events; [12]): 1
- Hematuria, number of patients (Adverse events; [12]): 1
- Hemorrhoids, number of patients (Adverse events; [12]): 1
- Hepatomegaly, number of patients (Adverse events; [12]): 1
- Hyperhidrosis, number of patients (Adverse events; [12]): 1
- Hypokalemia, number of patients (Adverse events; [12]): 3
- Inguinal hernia, number of patients (Adverse events; [12]): 1
- Musculoskeletal pain, number of patients (Adverse events; [12]): 1
- Nausea, number of patients (Adverse events; [12]): 1
- Nephrolithiasis, number of patients (Adverse events; [12]): 1
- Oropharyngeal pain, number of patients (Adverse events; [12]): 1
- Osteoporosis, number of patients (Adverse events; [12]): 1
- Peripheral edema, number of patients (Adverse events; [12]): 1
- Petechiae, number of patients (Adverse events; [12]): 3
- Splenomegaly, number of patients (Adverse events; [12]): 1
- Ulcerative colitis, number of patients (Adverse events; [12]): 1
- Vertigo, number of patients (Adverse events; [12]): 1
- Anxiety, number of patients (Adverse events; [13]): 2
- Asthma, number of patients (Adverse events; [13]): 1
- Back pain, number of patients (Adverse events; [13]): 1
- Bladder spasm, number of patients (Adverse events; [13]): 1
- Constipation, number of patients (Adverse events; [13]): 1
- Epistaxis, number of patients (Adverse events; [13]): 2
- Gingival hyperplasia, number of patients (Adverse events; [13]): 1
- Hemorrhoids, number of patients (Adverse events; [13]): 1
- Hypertension, number of patients (Adverse events; [13]): 2
- Insomnia, number of patients (Adverse events; [13]): 1
- Keratoconjunctivitis sicca, number of patients (Adverse events; [13]): 1
- Stomatitis, number of patients (Adverse events; [13]): 1
- Urticaria, number of patients (Adverse events; [13]): 1
- Anal abscess, number of patients (Adverse events; [14]): 1
- Asthenia (muscle weakness), number of patients (Adverse events; [14]): 1
- Breast cellulitis, number of patients (Adverse events; [14]): 1
- Catheter-related infection, number of patients (Adverse events; [14]): 1
- Febrile neutropenia, number of patients (Adverse events; [14]): 2
- Fungal sepsis, number of patients (Adverse events; [14]): 1
- Hypotension, number of patients (Adverse events; [14]): 1
- Neutropenic sepsis, number of patients (Adverse events; [14]): 1
- Hemorrhage, number of patients (Adverse events; [15]): 1
- Hypophosphatemia, number of patients (Adverse events; [15]): 1
- Adverse events that were Grade 1 or 2 (Adverse events; five patients, 50 mg/day orally): 81%
- Dose-limiting toxicity (Adverse events; one patient (C) of five, 50 mg/day orally): generalized muscle weakness (Grade 3)
